Measurements reported in ChEMBL document CHEMBL4513216, “Probing the Open Global Health Chemical Diversity Library for Multistage-Active Starting Points for Next-Generation Antimalarials” (ACS Infect Dis, 2020).

experiment: Toxicity liver stage against HepG2, at 10uM; format: cell-based; set-up: test concentration 10 uM, cell line HepG2-A16-CD81EGFP; conditions: human, HepG2-A16-CD81EGFP cells; read-out: INHIBITION
Outline: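 Uninfected HepG2-A16-CD81EGFP cells, 3 × 10^3 per well, 1536-well, plated on prespotted compound at 10 μM final, parasite-free screening media added to match infected plates; puromycin 10 μM positive, DMSO 0.5% negative; run in parallel with 48 h PbLuc assay at 37 °C, 5% CO2; viability by CellTiter-Glo luminescence, normalized to controls.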

First: CC(C)c1nnc(NC(=O)CCC(=O)NCC2CCCO2)s1 (stereo not given)
Second: Cc1ccn2c(=O)cc(CSCC(=O)Nc3nnc(C(C)C)s3)nc2c1
The cytotoxicity at 10 µM of the first is lower: -9.58% for the first, -8.93% for the second.

Compared with CN1CCOC[C@H]1c1nc(-c2ccncc2)c[nH]1, CCOc1ncccc1NC(=O)N1CCOCC1C (stereo not given) is higher in cytotoxicity at 10 µM: 2.23% for the first, 10.3% for the second.

Compared with Cc1ccc(S(=O)(=O)NC[C@H]2OC[C@@H](NCc3cccs3)[C@@H]2O)cc1, O=C(NCC(F)F)c1ccc(S(=O)(=O)NCCc2ccncc2)cc1 is lower in cytotoxicity at 10 µM: -3.24% for the first, -7.88% for the second.

First: Cc1nc(N2CCN(C)CC2)ncc1C(=O)N1CCCCCC1
Second: Cc1nc(Nc2ccc(Cl)cn2)sc1C(=O)NCCCN1CCCCC1
The cytotoxicity at 10 µM of the first is lower: -3.48% for the first, 1.66% for the second.

Going from CCc1ccccc1NCc1nc2[nH]c(C)c(C)c(=O)n2n1 to CCCc1nc(CNc2cc(CS(C)(=O)=O)ccc2Cl)no1, the cytotoxicity at 10 µM falls from 7.98% to -2.07%.

Going from COC(=O)CSc1nnc(CCNC(=O)OC(C)(C)C)o1 to COCCNc1nnc(S(=O)(=O)CCC(C)(C)C#N)s1, the cytotoxicity at 10 µM rises from 4.34% to 10.7%.

First: COc1ccc2c(c1)CN(Cc1ccco1)C(=O)CCN2CC(C)(C)O
Second: COc1ccc(F)c(CN2CCCC(O)(CNCc3ccon3)C2=O)c1 (stereo not given)
The cytotoxicity at 10 µM of the first is lower: -7.08% for the first, 53.6% for the second.

Compared with COc1ccc2c3c1CN(C(C)=O)CC3=CC(C)(C)CO2, CCN1CC2(CCN(C(=O)C(C)Oc3ccc(F)cc3F)CC2)OC1=O (stereo not given) is lower in cytotoxicity at 10 µM: 10.1% for the first, -1.98% for the second.

Compared with COC1CN(C(=O)OCC(C)C)CCC(=O)N(C)c2ccccc21 (stereo not given), COc1ccccc1OCc1cc(C(=O)N2CCN[C@H](C)C2)n[nH]1 is lower in cytotoxicity at 10 µM: -0.321% for the first, -9.09% for the second.

First: Cc1cccc2c1ccn2CC(=O)NC[C@@H]1CCCN2CCCC[C@H]12
Second: CC(C)Nc1cccc(CNC(=O)N2CCC[C@@H]2CO)c1
The cytotoxicity at 10 µM of the first is higher: 3.14% for the first, 1.96% for the second.

Going from Cc1nn(C)c(C)c1C1SCC(=O)Nc2c1c(O)nn2C(C)C (stereo not given) to CSc1ccc(C2SCC(=O)Nc3c2c(=O)[nH]n3C2CCOCC2)cc1 (stereo not given), the cytotoxicity at 10 µM falls from -6.82% to -14.9%.

Going from COc1ccc(-c2n[nH]c(C)c2CC(=O)NCC2CCOCC2)cc1 to COCc1cc(O)nc(C2CCCN(Cc3cc(OC)ccc3F)C2)n1 (stereo not given), the cytotoxicity at 10 µM rises from -4.28% to 4.42%.

First: O=C(Nc1ccc(Br)cc1F)c1ccc(N2CCOCC2)nn1
Second: O=C(Nc1ccc(I)cc1C(=O)NCCN1CCOCC1)c1ccco1
The cytotoxicity at 10 µM of the first is higher: 22.4% for the first, 0.512% for the second.

Going from Cc1ccccc1-c1csc2c(=O)[nH]c(N3CCCC(C(=O)O)C3)nc12 (stereo not given) to CC(=O)c1ccc(CN2CC(Oc3ccccc3C)C2)cc1, the cytotoxicity at 10 µM falls from -3.16% to -4.73%.

Compared with Cn1cnc(S(=O)(=O)NCC(C)(O)c2ccc3c(c2)OCO3)c1 (stereo not given), Cc1cc(N2CCN(C(=O)Cc3ccc4c(c3)OCO4)CC2)cc(C)n1 is lower in cytotoxicity at 10 µM: -4.44% for the first, -18% for the second.

Going from CCN1CC2(CC1=O)CN(C(=O)C(C)C)CCN(S(=O)(=O)CC)C2 (stereo not given) to CCS(=O)(=O)N1CCCn2nnc(CNC(C)=O)c2C1, the cytotoxicity at 10 µM falls from 16% to -113%.

Compared with O=c1[nH]c2c(c(=O)n1C1CCCCC1)CCC2NCc1ccccc1 (stereo not given), CCn1c(C2CCNCC2)nn(CCCc2ccccc2)c1=O is higher in cytotoxicity at 10 µM: -5.43% for the first, 1.4% for the second.

Compared with CC(C)n1c(=O)c2sccc2n(CC(=O)Nc2ccccc2)c1=O, CC(=O)N(C)Cc1ccccc1NC(=O)N(C)CCc1cccs1 is lower in cytotoxicity at 10 µM: 8.02% for the first, -10.4% for the second.

Compared with CCc1noc(C2CCCCN2C(=O)c2cc(C)n(C)n2)n1 (stereo not given), COc1c(C2CCCN2Cc2nc(C3CC3)no2)c(C)nn1C (stereo not given) is lower in cytotoxicity at 10 µM: 11.2% for the first, -1.79% for the second.

Going from CN(C)c1ccc(C(=O)N2CCC(c3cc4cnccc4[nH]3)CC2)cc1 to Cc1ccc(CCC(=O)N2CCC(Nc3cccnn3)CC2)cc1, the cytotoxicity at 10 µM falls from 1.12% to -5.36%.

Compared with Nc1nccc(C2CCCCN2Cc2cccc(F)c2)n1 (stereo not given), O=C1NCCN1C1CCN(Cc2coc(-c3ccc(F)cc3)n2)CC1 is higher in cytotoxicity at 10 µM: -4% for the first, -3.52% for the second.

Compared with Cn1cc(CN2CCc3nc(-c4ccccn4)nc(O)c3C2)cn1, Cn1cc(CN2CCCN(C(=O)c3ccc4ccccc4n3)CC2)cn1 is higher in cytotoxicity at 10 µM: -3.81% for the first, -1.9% for the second.

First: Cc1nc(Nc2nccs2)cc(C2CCCN2C2CCOCC2)n1 (stereo not given)
Second: CN(CCc1cccs1)C1CCCN(Cc2noc(C3CC3)n2)C1 (stereo not given)
The cytotoxicity at 10 µM of the first is higher: -7.08% for the first, -12.5% for the second.

Compared with CC(Sc1nncn1C)C(=O)NCCCOc1ccc(F)cc1 (stereo not given), COc1cc(Cl)ccc1C(=O)NCc1nncn1C is higher in cytotoxicity at 10 µM: -49.2% for the first, -4.35% for the second.

Compared with O=C(c1ccccn1)N1CCN(C(c2ccccc2)C(F)(F)F)CC1 (stereo not given), O=C(NCc1ccccc1CN1CCC(O)CC1)Nc1ccccn1 is higher in cytotoxicity at 10 µM: -8.18% for the first, 8.52% for the second.

Going from COCC(C)N1CCN(CCc2ccc3c(c2)CCO3)CC1 (stereo not given) to c1csc(-c2noc(C3CN(Cc4ccc5c(c4)CCO5)C3)n2)c1, the cytotoxicity at 10 µM falls from 4.16% to -8.2%.

Going from Clc1ccc2c(c1)C=C(CNC1CCc3ncnn3C1)CO2 (stereo not given) to Cn1ncnc1CNc1ccc2c(c1)N(C(=O)OC(C)(C)C)CCC2, the cytotoxicity at 10 µM rises from -1.19% to 6.37%.

Going from CCC(CNC(=O)CNC(C)=O)Oc1cccc(F)c1 (stereo not given) to CC(=O)Nc1ccc(CNC(=O)CNCc2snnc2C)cc1, the cytotoxicity at 10 µM rises from -43.6% to 8.43%.

Compared with Cc1ccc(C(=O)N2CCOC3(CCCC3)C2)c(=O)[nH]1, CCN1CCO[C@@H]2CN(C(=O)c3ccc4[nH]ccc4c3)CC[C@@H]2C1 is lower in cytotoxicity at 10 µM: 7.87% for the first, -116% for the second.

Going from CC(=O)Nc1nc(CN(C)CC2CCCN2c2cccnn2)cs1 (stereo not given) to Cc1ncsc1C(=O)NCc1cccnc1N(C)CCc1ccccn1, the cytotoxicity at 10 µM falls from 15.1% to -14.5%.

First: CC(C)CNC(=O)c1cc(Br)c2c(c1)OCCO2
Second: CCNc1ncc(C(=O)NCCc2csc(CSC)n2)cn1
The cytotoxicity at 10 µM of the first is higher: 6.7% for the first, -5.63% for the second.

Going from COCCN(Cc1ccc(F)cc1Cl)C(=O)c1ccccn1 to CS(=O)(=O)c1ccc(C(=O)NCc2nc3cc(F)ccc3[nH]2)cc1, the cytotoxicity at 10 µM falls from 11.8% to -3.34%.

First: O=C(CCCOc1ccccc1F)NCCCC(=O)Nc1cn[nH]c1
Second: Cc1cc(NC(=O)CNCc2csc(-c3cnccn3)n2)ccc1Cl
The cytotoxicity at 10 µM of the first is lower: -11.1% for the first, -3.52% for the second.

First: Cc1ccoc1C(=O)NCCOc1ncc(Cl)cc1Cl
Second: Cc1cscc1C(=O)Nc1cc(CSCCO)ccn1
The cytotoxicity at 10 µM of the first is higher: 3.02% for the first, -25.5% for the second.

Compared with CCSCc1cccc(NC2CCN(C)C2=O)c1 (stereo not given), O=c1cc(C2CCNCC2)nc(Cc2cccc(Cl)c2)[nH]1 is lower in cytotoxicity at 10 µM: 1.18% for the first, -0.869% for the second.

Compared with CCCN(Cc1ccc(C#N)cc1)Cc1nnsc1Cl, CCOc1ccc(C#N)cc1NCc1cc(C)on1 is lower in cytotoxicity at 10 µM: -58.4% for the first, -60.8% for the second.

Going from CC(C)c1ccc(CNC(C)c2ccc(S(=O)(=O)N(C)C)cc2)cc1 (stereo not given) to Cc1ccc(N(C)S(=O)(=O)c2cc(C(=O)O)cs2)cc1, the cytotoxicity at 10 µM falls from 32.6% to 0.0898%.

Going from CC(C)CSCCCNC(=O)C1CCC1 to COCC(C)N(C)C(=O)NC1CCN(c2ncccn2)CC1 (stereo not given), the cytotoxicity at 10 µM falls from -4.47% to -12.5%.

First: CC(NCCCc1cnn(C)c1)c1ccc(Cl)s1 (stereo not given)
Second: CN(C)C(=O)Cn1c2c(ccc1=O)CCN(Cc1cnn(C)c1)CC2
The cytotoxicity at 10 µM of the first is higher: 5.29% for the first, 0.886% for the second.

First: CS(=O)(=O)Cc1nc(CN2CCC(C(F)(F)F)CC2)cs1
Second: Cn1ccnc1C(=O)NC[C@H]1OC[C@@H]2CCN(S(C)(=O)=O)C[C@@H]21
The cytotoxicity at 10 µM of the first is higher: -10.9% for the first, -101% for the second.

First: CC(C)(C)OC(=O)N1CCCc2ccc(NCc3ncc[nH]3)cc21
Second: CCc1ccc(NC(=O)CCN2CC(n3nc(C)cc3C)C2)cc1
The cytotoxicity at 10 µM of the first is higher: -5.99% for the first, -8.03% for the second.

First: O=C(CC1CC1)N1CCC2(CCCN(c3ncccn3)C2)CC1
Second: CC(C)CN1CCc2[nH]cnc2C12CCN(C(=O)c1cnn(C)c1)CC2
The cytotoxicity at 10 µM of the first is lower: -71% for the first, -4.68% for the second.

Going from N#Cc1cccc(N2CCC(CO)(CCc3ccccc3)CC2)n1 to CC(C)(Cn1cnc(-c2ccccc2)c1-c1ccco1)N1CCOCC1, the cytotoxicity at 10 µM rises from -48% to -38.8%.

Going from CC(C)(C)c1oc(C(N)=O)cc1CN1CCCCC(N)C1 (stereo not given) to COCCN1CCC(CNC(=O)C2(c3ccc(Br)cc3)CCCC2)C1 (stereo not given), the cytotoxicity at 10 µM falls from 5.94% to -5.3%.

Compared with CN1CCN(C(=O)NCCc2ccc(F)cc2)[C@H]2CS(=O)(=O)C[C@H]21, CCCN1CCN(C(=O)c2cnccn2)[C@H]2CS(=O)(=O)C[C@H]21 is lower in cytotoxicity at 10 µM: 10.8% for the first, -19.8% for the second.

Compared with O=C1NCCN2CCN(Cc3ccc(Cl)c(Cl)c3)CC12 (stereo not given), Cc1noc(C)c1CCC(=O)N1CCCN(Cc2cccs2)CC1 is higher in cytotoxicity at 10 µM: -4.92% for the first, -3.39% for the second.

Compared with Cc1cc(F)ccc1S(=O)(=O)N1C[C@@H](C)[C@@](C)(O)C1, CN(C)C(=O)c1ccc2c(c1)nc(N1CC[C@H](O)C1)n2C is lower in cytotoxicity at 10 µM: -7.25% for the first, -18.8% for the second.

First: O=C(C1CC1)N1CCc2c(ncnc2NCCc2nc3c(s2)CCC3)C1
Second: O=C(c1cnc(-c2cccnc2)nc1)N1CCSCC1
The cytotoxicity at 10 µM of the first is lower: -1.05% for the first, 0.431% for the second.

Going from CCCN1CCC(N2CCC(Cn3cc(C4CC4)nn3)CC2)CC1 to CCCc1n[nH]c(C2CN(Cc3nnc(C4CC4)o3)CCO2)n1 (stereo not given), the cytotoxicity at 10 µM falls from -1.98% to -20.2%.

Compared with CCn1ccnc1CN(C)c1cc(C2CC2)ncn1, Cc1cc(C(=O)N2C[C@@H]3C(CN(C)CCCn4cccn4)[C@@H]3C2)c(C)o1 (stereo not given in full) is lower in cytotoxicity at 10 µM: -47.9% for the first, -55.4% for the second.

Going from CN(Cc1nc(Cc2ccccc2F)no1)CC1Cc2ccccc2O1 (stereo not given) to COc1cccc(Nc2nc(-c3ccncc3)nc3c2CNCC3)c1, the cytotoxicity at 10 µM falls from -5.19% to -6.61%.

Going from Cc1nc(N2CCC(C(O)c3nccn3C)CC2)c2c(C)noc2n1 (stereo not given) to CCC(O)Cn1cc(C2=CCN(Cc3cc(O)nc(C)n3)CC2)cn1 (stereo not given), the cytotoxicity at 10 µM falls from 7.54% to -9.2%.

First: C=C(C)COc1cccc(CNCCc2nc(N)cc(O)n2)c1
Second: COc1cc(CNCC(C)O)cc(Cl)c1OCc1ccc(C)cc1 (stereo not given)
The cytotoxicity at 10 µM of the first is lower: -47.1% for the first, -5.23% for the second.

First: Cc1ccc(-c2nnc(CN3CCn4c(nnc4C4CC4)C3)o2)cc1
Second: CO[C@H]1CCN(S(=O)(=O)c2cccnc2)[C@@H]2CN(CC3CC3)C[C@H]12
The cytotoxicity at 10 µM of the first is higher: -6.37% for the first, -73.5% for the second.

First: O=C(Cc1ccsc1)N1C[C@@H]2OCCN(c3cnccn3)[C@@H]2C1
Second: CCCC(=O)Nc1ccc2c(c1)C1(CCOCC1)CN2CCOC
The cytotoxicity at 10 µM of the first is higher: 11.6% for the first, -104% for the second.
